Nine compounds from ChEMBL document CHEMBL4038266, “Griseofulvin Derivative and Indole Alkaloids from Penicillium griseofulvum CPCC 400528” (J Nat Prod, 2017) can be followed below.

The first assay has as its system Human immunodeficiency virus 1. Kind of assay: Antiviral activity against VSV pseudotyped HIV1 infected in SupT1 cells after 48 hrs by luciferase reporter gene assay. The assay is classed as functional, cell-based. The conditions noted are these: Human immunodeficiency virus 1, SUP-T1, 48 h. In short, it runs like this:
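VSV-G pseudotyped HIV-1 produced by cotransfecting 293T cells (2 × 10^5/mL) with 0.6 μg pNL-Luc-E and 0.4 μg pHIT/G. Supernatant harvested after 48 h, 0.45 μm filtered, and capsid quantified by p24 antigen-capture ELISA. SupT1 cells infected at MOI 1 with or without compound, 37 °C, 48 h. Inhibition read by firefly luciferase. Efavirenz positive control.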
In general terms: Reporter assays use an easily measured gene product as a stand-in for the process of interest.
Consider `Cc1cc(=O)n2c(n1)-c1c(cc3cccc4c3c1C(=O)N4C)C2(C)C`, for which the IC50 (as a rule, the concentration that inhibits the measured activity by half) was 77.9 µM.
In turn, `CC(=O)[C@@]1(O)C(=O)N2C(C)(C)[C@@H]3Cc4cccc5c4[C@@]4(O[C@@]1(O)[C@@]2(O)[C@H]34)C(=O)N5` registered an IC50 of 70.1 µM. This IC50 and that of the compound before are within 1.5-fold of each other.
On the same count and under the same terms, the same measure for `Cc1cc(=O)n2c(n1)-c1c(cc3cccc4c3c1C(=O)N4)C2(C)C`: 20.5 µM; for `COc1cc(O)c2c(=O)c3c(C)cc(O)cc3oc2c1`: 79.4 µM.
The same measure, in the same setting: to `CN1C(=O)c2c3c(cc4cccc1c24)C(C)(C)NC3=O` belongs 12.6 µM; to `COC1=CC(=O)C[C@@H](C)[C@]12Oc1cc(OC)cc(OC)c1C2=O`, 89.7 µM; to `COc1cc(OC)c2c(c1Cl)O[C@@]1(C(=O)C=C(NCCC(C)C)C[C@H]1C)C2=O`, 33.2 µM.
On the same count and under the same terms, to `COc1ccc2c3c1C(=O)CC(C)(C)N3C(=O)[C@]21C[C@]2([N+](=O)[O-])CN3CCC[C@H]3C[C@@H]2C1(C)C` belongs 57.7 µM.
As to `COC1=CC(=O)C[C@@H](C)[C@]12Oc1c(Cl)c(OC)cc(OC)c1C2=O` [GRISEOFULVIN], it took 87.1 µM to reach half-maximal inhibition (IC50). Against the preceding compound, the IC50 is about 1.5-fold higher.

The next assay deals with Escherichia coli. Kind of assay: Antibacterial activity against Escherichia coli after 18 hrs by broth microdilution method. The assay is classed as functional.
Settings: not given
Put shortly:
(§1)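 Broth microdilution per CLSI, using ATCC standard strains. Final compound concentrations ran from 0.125 to 256 μg/mL. Plates were incubated at 37 °C for 18 h. MIC was taken as the lowest concentration preventing visible bacterial growth. Levofloxacin served as the positive control.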
On the technique in general: Broth dilution looks for growth in wells or tubes with falling amounts of substance.
For `Cc1cc(=O)n2c(n1)-c1c(cc3cccc4c3c1C(=O)N4C)C2(C)C`, the MIC (as a rule, the smallest concentration in the dilution series that meets the test's criterion for growth inhibition) was greater than 64 µg/mL.
Still for that read-out and setting: the same measure for `CC(=O)[C@@]1(O)C(=O)N2C(C)(C)[C@@H]3Cc4cccc5c4[C@@]4(O[C@@]1(O)[C@@]2(O)[C@H]34)C(=O)N5`: greater than 64 µg/mL; for `Cc1cc(=O)n2c(n1)-c1c(cc3cccc4c3c1C(=O)N4)C2(C)C`: greater than 64 µg/mL; for `COc1cc(O)c2c(=O)c3c(C)cc(O)cc3oc2c1`: greater than 64 µg/mL.
The same measure, in the same setting: to `CN1C(=O)c2c3c(cc4cccc1c24)C(C)(C)NC3=O` belongs greater than 64 µg/mL.
As for `COC1=CC(=O)C[C@@H](C)[C@]12Oc1cc(OC)cc(OC)c1C2=O`, the MIC is greater than 64 µg/mL.
On the same count and under the same terms, to `COc1cc(OC)c2c(c1Cl)O[C@@]1(C(=O)C=C(NCCC(C)C)C[C@H]1C)C2=O` belongs greater than 64 µg/mL.
Still for that read-out and setting: to `COc1ccc2c3c1C(=O)CC(C)(C)N3C(=O)[C@]21C[C@]2([N+](=O)[O-])CN3CCC[C@H]3C[C@@H]2C1(C)C` belongs greater than 64 µg/mL; to `COC1=CC(=O)C[C@@H](C)[C@]12Oc1c(Cl)c(OC)cc(OC)c1C2=O` [GRISEOFULVIN], greater than 64 µg/mL.

For another assay, the system named is Staphylococcus aureus. The experiment in a line: Antibacterial activity against Staphylococcus aureus after 18 hrs by broth microdilution method. The assay is classed as functional.
Settings: not given
Put shortly: as §1
`Cc1cc(=O)n2c(n1)-c1c(cc3cccc4c3c1C(=O)N4C)C2(C)C` showed an MIC greater than 64 µg/mL.
On the same count and under the same terms, the same measure for `CC(=O)[C@@]1(O)C(=O)N2C(C)(C)[C@@H]3Cc4cccc5c4[C@@]4(O[C@@]1(O)[C@@]2(O)[C@H]34)C(=O)N5`: greater than 64 µg/mL; for `Cc1cc(=O)n2c(n1)-c1c(cc3cccc4c3c1C(=O)N4)C2(C)C`: greater than 64 µg/mL; for `COc1cc(O)c2c(=O)c3c(C)cc(O)cc3oc2c1`: greater than 64 µg/mL.
On the same count and under the same terms, the same measure for `CN1C(=O)c2c3c(cc4cccc1c24)C(C)(C)NC3=O`: greater than 64 µg/mL.
Still for that read-out and setting: the same measure for `COC1=CC(=O)C[C@@H](C)[C@]12Oc1cc(OC)cc(OC)c1C2=O`: greater than 64 µg/mL; for `COc1cc(OC)c2c(c1Cl)O[C@@]1(C(=O)C=C(NCCC(C)C)C[C@H]1C)C2=O`: greater than 64 µg/mL.
`COc1ccc2c3c1C(=O)CC(C)(C)N3C(=O)[C@]21C[C@]2([N+](=O)[O-])CN3CCC[C@H]3C[C@@H]2C1(C)C` came in with an MIC greater than 64 µg/mL.
On the same count and under the same terms, the same measure for `COC1=CC(=O)C[C@@H](C)[C@]12Oc1c(Cl)c(OC)cc(OC)c1C2=O` [GRISEOFULVIN]: greater than 64 µg/mL.
